In one experiment the test system is MCF-7. The note with it: read-out: IC50 against MCF-7; cited from earlier work.
Experiment [1] deals with breast MCF-7 cancer cells. Briefly: Cytotoxicity using the MTT assay, MCF-7. The experiment is classed as cell-based. The note with it: for inhibition at 100 µM: read-out: % of cell inhibition ± SD at [100 μM], MCF7. The procedure, abridged:
(§1)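 MTT viability; cells grown with 10% FBS and 1% penicillin–streptomycin, exposed next day to five concentrations (0.01, 0.1, 1, 10, 100) for 48 h. MTT dye added for 3 h, then viability calculated against untreated control. IC50 taken from dose–response curve; mean ± SD of three independent triplicates (n = 3).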
Background: Tetrazolium assays rely on reduction of a dye to a coloured formazan, in cell work by metabolically active cells.

The next experiment relates to liver HepG2 cancer cells. Briefly: Cytotoxicity using the MTT assay, HepG2. The experiment is classed as cell-based. As to conditions: for inhibition at 100 µM: read-out: % of cell inhibition ± SD at [100 μM], HepG2. A digest of the protocol: as §1
Another experiment deals with PIM-1 kinase (Homo sapiens, UniProt P11309). Briefly: PIM-1 kinase inhibitory assay. The experiment is classed as biochemical. As to conditions: for % of kinase inhibition, PIM-1 kinase: concentration not given.
The test system of a further experiment is MCF-10A normal cells. Kind of experiment: Cytotoxicity using the MTT assay, MCF-10A. The experiment is classed as cell-based. The note with it: Homo sapiens, read-out: IC50 ± SD, MCF-10A. A digest of the protocol:
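Normal breast cells run in MTT viability assay. IC50 derived from dose–response curve; values are mean ± SD of three independent triplicate experiments (n = 3).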

For experiment [2], the system named is Solid Ehrlich carcinoma (SEC). Kind of experiment: In vivo antitumor activity in SEC-bearing mice. On the set-up: species or system Swiss albino mice. As to conditions: 5 mg/kg I.P.; for tumor weight: n = 6, SEC control 198.5 ± 10.6; for tumor volume: n = 6, SEC control 274.8 ± 16.6.
Experiment [3] relates to MCF-7 cells. Briefly: Autophagy evaluation using acridine orange flow cytometry. The class given is cell-based. As to conditions: MCF-7, 48 h, control 32.8 × 10^3. (Flow cytometry measures light scatter and fluorescence of single cells or particles in a stream.)
In experiment [4] the test system is MCF-7 cells. Briefly: Wound-healing assay. The class given is cell-based.
Experiment [5] concerns MCF-7 cells. Kind of experiment: Annexin V/PI staining flow cytometry. The class given is cell-based. As to conditions: MCF-7, treated at IC50, 48 h.
For experiment [6], the system named is MCF-7 cells. Kind of experiment: DNA content-flow cytometry cell cycle analysis. The class given is cell-based. As to conditions: MCF-7, treated at IC50, 48 h; control 29.12%.
The mark [7] stands for this setting: Homo sapiens, HepG2, 48 h, read-out: IC50 ± SD, HepG2, HepG2, MTT, 48 h, n = 3.
Where [8] appears, read: read-out: IC50 ± SD, HepG2, HepG2, MTT, 48 h, n = 3.
[9] abbreviates: Homo sapiens, MCF7, 48 h, read-out: IC50 ± SD, MCF7, MCF7, MTT, 48 h, n = 3.

Where “and” joins values, the source holds several entries; their conditions need not be identical. Equal entries are not always repeated. Where two headings read alike, the source gives them in different places.

Sequence of PIM-1 kinase (P11309 whole entry): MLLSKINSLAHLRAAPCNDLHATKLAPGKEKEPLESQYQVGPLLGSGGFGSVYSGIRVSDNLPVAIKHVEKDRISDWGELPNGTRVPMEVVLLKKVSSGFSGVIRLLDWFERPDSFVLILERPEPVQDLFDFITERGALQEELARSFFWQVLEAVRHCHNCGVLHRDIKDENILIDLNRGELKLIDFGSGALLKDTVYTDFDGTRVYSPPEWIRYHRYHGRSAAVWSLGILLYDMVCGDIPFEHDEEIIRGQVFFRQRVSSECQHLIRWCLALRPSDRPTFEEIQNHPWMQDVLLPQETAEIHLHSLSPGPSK

Usually IC50 stands for the concentration at which inhibition is half-maximal. With `CS(=O)(=O)CCNCc1ccc(-c2ccc3ncnc(Nc4ccc(OCc5cccc(F)c5)c(Cl)c4)c3c2)o1` [lapatinib], the IC50 in the experiment with MCF-7 is 4690 nM.
For orientation: inhibition means the relative decrease from the control value, in per cent. For the molecule `C=CCSc1nnc(COc2nc(C)cc(C)c2C#N)o1` [Compound 5, 2-((5-(Allylthio)-1,3,4-oxadiazol-2-yl)methoxy)-4,6-dimethylnicotinonitrile], the inhibition at 100 µM was 47 ± 1.4% in experiment [1] (Homo sapiens, MCF7, 48 h) and 69 ± 2.1% in the experiment with liver HepG2 cancer cells (Homo sapiens, HepG2, 48 h).
On to `CCOC(=O)CSc1nnc(COc2nc(C)cc(C)c2C#N)o1` [Compound 3, Ethyl 2-((5-(((3-Cyano-4,6-dimethylpyridin-2-yl)oxy)methyl)-1,3,4-oxadiazol-2-yl)thio)acetate], for which the inhibition at 100 µM came to 55.1 ± 2.1% in experiment [1] (Homo sapiens, MCF7, 48 h) and 57.8 ± 1.9% in the experiment on liver HepG2 cancer cells (Homo sapiens, HepG2, 48 h).
In the case of `CC(=O)OC[C@H]1O[C@H](Sc2nnc(COc3nc(C)cc(C)c3C#N)o2)[C@H](OC(C)=O)[C@@H](OC(C)=O)[C@H]1OC(C)=O` [Compound 8, 2-((5-(2,3,4,6-Tetra-O-acetyl-α-D-galactopyranosylsulfanyl)-1,3,4-oxadiazol-2-yl)methoxy)-4,6-dimethylpyridine-3-carbonitrile], the inhibition at 100 µM turned out to be 59.8 ± 1.7% in experiment [1] (Homo sapiens, MCF7, 48 h) and 57.8 ± 1.6% in the experiment with liver HepG2 cancer cells (Homo sapiens, HepG2, 48 h).
As for `Cc1cc(C)c(C#N)c(OCC(=O)NCc2ccccc2)n1` [Compound 14, N-Benzyl-2-((3-cyano-4,6-dimethylpyridin-2-yl)oxy)acetamide], the inhibition at 100 µM in [1] (Homo sapiens, MCF7, 48 h) is 48.8 ± 1.2%; in the experiment on liver HepG2 cancer cells (Homo sapiens, HepG2, 48 h), 35.5 ± 1.1%.
On to `Cc1cc(C)c(C#N)c(OCC(=O)N2CCCCC2)n1` [Compound 13, 4,6-Dimethyl-2-(2-oxo-2-(piperidin-1-yl)ethoxy)nicotinonitrile], for which the inhibition at 100 µM in experiment [1] (Homo sapiens, MCF7, 48 h) worked out at 64.6 ± 1.8%. The inhibition at 100 µM in the experiment with liver HepG2 cancer cells (Homo sapiens, HepG2, 48 h) was found to be 56.4 ± 1.4%. At PIM-1 kinase, half-maximal inhibition (IC50) required 19.8 ± 1.1 nM and the “% of kinase inhibition, PIM-1 kinase” value was determined as 94.9 ± 2.9%.
As to `CCCCCSc1nnc(COc2nc(C)cc(C)c2C#N)o1` [Compound 6, 4,6-Dimethyl-2-((5-(pentylthio)-1,3,4-oxadiazol-2-yl)methoxy)nicotinonitrile], the inhibition at 100 µM in [1] (Homo sapiens, MCF7, 48 h) came out at 78.2 ± 2.2%; in the experiment on liver HepG2 cancer cells (Homo sapiens, HepG2, 48 h) it was 79.2 ± 2.2%. Moreover, the IC50 amounted to 5270 nM with liver HepG2 cancer cells (setting [7]), 6640 ± 280 nM in the experiment on liver HepG2 cancer cells (setting [8]) and 19.4 ± 0.7 nM against PIM-1 kinase. Moreover, the “% of kinase inhibition, PIM-1 kinase” value at PIM-1 kinase was 94.3 ± 1.3%.
Regarding `COC(=O)CNC(=O)COc1nc(C)cc(C)c1C#N` [Compound 11, Methyl (2-((3-Cyano-4,6-dimethylpyridin-2-yl)oxy)acetyl)glycinate], the inhibition at 100 µM in experiment [1] (Homo sapiens, MCF7, 48 h) is 78.6 ± 2.3%; in the experiment on liver HepG2 cancer cells (Homo sapiens, HepG2, 48 h) it was 68.8 ± 1.6%. Besides, the IC50 in [1] (setting [9]) came out at 730 ± 40 nM; on PIM-1 kinase, 42.3 ± 1.1 nM. Also, the “% of kinase inhibition, PIM-1 kinase” value at PIM-1 kinase was determined as 90.1 ± 2.7%.
`Cc1cc(C)c(C#N)c(OCc2n[nH]c(=S)o2)n1` [Compound 2, 4,6-Dimethyl-2-((5-thioxo-4,5-dihydro-1,3,4-oxadiazol-2-yl)methoxy)nicotinonitrile]: the inhibition at 100 µM in experiment [1] (Homo sapiens, MCF7, 48 h) worked out at 41.9 ± 1.9%; in the experiment with liver HepG2 cancer cells (Homo sapiens, HepG2, 48 h), 43.5 ± 1.8%.
As to `COc1cccc2c1C(=O)c1c(O)c3c(c(O)c1C2=O)C[C@@](O)(C(=O)CO)C[C@@H]3O[C@H]1C[C@H](N)[C@H](O)[C@H](C)O1` [doxorubicin, reference compound], the inhibition at 100 µM in [1] (Homo sapiens, MCF7, 48 h) stood at 90.2 ± 2.1%; in the experiment with liver HepG2 cancer cells (Homo sapiens, HepG2, 48 h), 79.1 ± 2.3%. In addition, the IC50 in experiment [1] (setting [9]) was determined as 2140 ± 100 nM; with MCF-10A normal cells it was 15800 ± 630 nM; with liver HepG2 cancer cells (setting [7]), 2480 ± 100 nM. In [2], the tumor weight was 63.4 mg. The tumor volume in experiment [2] is 112.3 mm^3.
Turning to `Cc1cc(C)c(C#N)c(OCc2nnc(SCc3ccccc3)o2)n1` [Compound 4, 2-((5-(Benzylthio)-1,3,4-oxadiazol-2-yl)methoxy)-4,6-dimethylnicotinonitrile], the inhibition at 100 µM was determined as 72.1 ± 2.9% in experiment [1] (Homo sapiens, MCF7, 48 h) and 75.8 ± 2.3% in the experiment on liver HepG2 cancer cells (Homo sapiens, HepG2, 48 h).
With `Cc1cc(C)c(C#N)c(OCC(=O)N2CCOCC2)n1` [Compound 12, 4,6-Dimethyl-2-(2-morpholino-2-oxoethoxy)nicotinonitrile], the inhibition at 100 µM in experiment [1] (Homo sapiens, MCF7, 48 h) was 84.2 ± 2.6%; with liver HepG2 cancer cells (Homo sapiens, HepG2, 48 h), 85.1 ± 2.1%. The IC50 came out at 500 nM in [1] (setting [9]); 510 ± 20 nM in [1] (read-out: IC50 ± SD, MCF7, MCF7, MTT, 48 h, n = 3); 52800 ± 2100 nM in the experiment on MCF-10A normal cells; 6600 nM with liver HepG2 cancer cells (setting [7]); 5270 ± 200 nM in the experiment with liver HepG2 cancer cells (setting [8]); 14.3 ± 0.6 nM against PIM-1 kinase. For the same molecule, in the experiment with MCF-7 cells [3], the autophagic cell death is given as 87.6 × 10^3 cells. The molecule also came in with a wound closure in the experiment with MCF-7 cells [4] (MCF-7, after 48 h of treatment, control 95.6%) of 71.8%. Further, the “average L of migration” value in the experiment on MCF-7 cells [4] (MCF-7, time 72 h) came out at 0.32 mm. Moreover, the “% closure” value in the experiment with MCF-7 cells [4] (MCF-7, time 72 h, Cont.MCF-7 95.55) is 71.85%. The migrated cell area with MCF-7 cells [4] (MCF-7, time 72 h, total area 0.225) is on record as 0.161. For the same molecule, the early apoptosis in the experiment with MCF-7 cells [5] is 23.18%. Moreover, the “increase of apoptosis versus untreated control” value in the experiment on MCF-7 cells [5] is recorded as 52.2 fold. In addition, the late apoptosis with MCF-7 cells [5] amounted to 10.25%. In the experiment with MCF-7 cells [5] (untreated control 0.64%), this molecule yielded a total apoptosis of 33.43%. Moreover, in the experiment with MCF-7 cells [6], the “S-phase cell population (%DIP S)” value is given as 36.02%. Moreover, in [2], the tumor weight is 72.8 mg and 72.8 ± 1.74 mg. Also, the tumor volume in [2] is 159.2 mm^3 and 159.2 ± 10.1 mm^3. Besides, the “tumor inhibition ratio (TIR %)” value in experiment [2] (n = 6, TIR % = C – T/C × 100) was 42.1% and 42.1 ± 1.0%. The “% of kinase inhibition, PIM-1 kinase” value at PIM-1 kinase was 97.5 ± 1.3%.

Source of the values: PMC10720030 (ACS Omega, 2023).
